# Measurements taken from ChEMBL document CHEMBL5150059, “Transcriptional Inhibition of MicroRNA miR-122 by Small Molecules Reduces Hepatitis C Virus Replication in Liver Cells” (J Med Chem, 2022).
# The source made the active and inactive calls. The rule behind the calls is not given here.
# Assays:
# microRNA 122 [1] = assay: Inhibition of miR-122 in human Huh-7 cells expressing renilla luciferase gene assessed as relative luciferase unit after 48 hrs by dual luciferase assay relative to control; type: cell-based; design: concentration or dose not given beside the values
# How it was run: (§1)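 Huh7-miR122 stable line (miR-122 site in the Renilla luciferase 3′ UTR, kept in 500 μg/mL G418), seeded 15,000/well. After overnight incubation, treated 48 h with compound or DMSO (0.1% final) in triplicate. Renilla and firefly read by dual luciferase; Renilla normalized to firefly. Dose–response used for EC50.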
# [2] = Effect on non-miR-122 pathway in human Huh-7 cells harboring psi-check empty vector assessed as increase in luminescence at 10 uM after 48 hrs by dual luciferase assay relative to control; type: functional
# How it was run: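 Huh7 cells transfected with psiCHECK-empty reporter (miR-122 site replaced by a non-targeted linker) for 2 h. Medium then replaced with compound at 10 μM or DMSO (0.1% final), in triplicate. Renilla/firefly read by dual luciferase after 48 h, normalized to DMSO. At least three independent experiments, mean ± SD.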
# Renilla = assay: Inhibition of recombinant renilla luciferase at 10 uM using coelenterazine as substrate incubated for 10 mins by luminescence based microplate reader analysis relative to control; values are per cent of control
# HEK293 = assay: Inhibition of […] (unknown origin) transfected in HEK293 cells coexpressing CYP26A1 assessed as reduction in luciferase expression at 25 uM after 48 hrs dual luciferase assay; type: cell-based; details: Homo sapiens
# How it was run: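 HEK293T cells (no endogenous HNF4α) co-transfected for 4 h with CYP26A1 promoter–firefly luciferase reporter, HNF4α expression plasmid and Renilla control plasmid. Then treated 48 h with 25 μM compound or DMSO (0.25% final). Read by dual luciferase assay, normalized to DMSO.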
# [3] = Binding affinity to recombinant C-terminal His-tagged […] (147 to 377 residues) (unknown origin) expressed in Escherichia coli by spectrofluorometer analysis; design: species or system Homo sapiens
# How it was run: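 His-tagged HNF4α ligand-binding domain (aa 147–377) expressed and purified from E. coli. 200 nM protein in PBS pH 7.4 titrated with increasing compound at 25 °C. Intrinsic Trp/Tyr fluorescence read at 330 nm (excitation 280 nm), corrected for buffer and ligand alone. Intensity change versus concentration fitted to Hill equation for KD. Two independent experiments.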
# Huh-7 [4] = assay: Inhibition of pGL3-miR-122 (unknown origin) promotor activity transfected in human Huh-7 cells at 25 uM after 48 hrs by Bright-glo luciferase assay; type: cell-based
# How it was run: (§2)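 Huh7 cells transfected 3 h with pGL3-miR122 promoter–firefly reporter, parent or with transcription-factor site mutated/deleted. Then treated 48 h with 25 μM compound or 0.1% DMSO, in triplicate. Read by Bright-Glo luminescence; XTT viability assayed in parallel. Luminescence divided by viability, normalized to DMSO per reporter. Three independent experiments.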
# Huh-7 [5] = assay: Inhibition of pGL3-miR-122 (unknown origin) promotor activity transfected in Huh-7 cells harboring HNF3beta mutant assessed as reduction in luciferase activity at 25 uM after 48 hrs by Bright-glo luciferase assay; type: cell-based; how it was run: as §2
# Hepatitis C virus = assay: Antiviral activity against HCV infected in human Huh7.5 cells assessed as reduction in viral RNA expression at 10 uM pretreated for 1 hr followed by viral infection and measured after 48 hrs by RT-qPCR analysis; type: functional, Hepacivirus hominis; design: scale not given: the % may be the effect or the level left; details: time 49 hrs
# How it was run: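 Huh7.5 cells pretreated 1 h with compound (10 μM) or DMSO, then infected with HCV (MOI 0.5) in compound-containing DMEM; medium replaced with compound medium at 5 h post-infection. At 48 h post-infection, RNA extracted. HCV and 18S RNA copy numbers quantified by RT-qPCR against standards. HCV RNA normalized to 18S, then to DMSO control.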
# Huh-7 [6] = assay: Inhibition of pGL3-miR-122 (unknown origin) promotor activity transfected in Huh-7 cells harboring HNF6 mutant assessed as reduction in luciferase activity at 25 uM after 48 hrs by Bright-glo luciferase assay; type: cell-based; how it was run: as §2
# microRNA 122 [7] = assay: Inhibition of miR-122 in human Huh-7 cells assessed as reduction in E-cadherin expression at 25 uM incubated for 48 hrs by Western blot analysis; type: cell-based
# How it was run: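 Huh7 cells treated 48 h at 37 °C with compound or DMSO (0.1% final), then lysed and run on 10% SDS-PAGE. Transferred to PVDF, blocked in 5% BSA/TBST. Probed overnight at 4 °C with anti-E-cadherin or anti-GAPDH (1:1000), then HRP anti-rabbit (1:2500), and detected by chemiluminescence. GAPDH used as internal control.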
# Huh-7 [8] = assay: Inhibition of pGL3-miR-122 (unknown origin) promotor activity transfected in Huh-7 cells harboring AP-1 mutant assessed as reduction in luciferase activity at 25 uM after 48 hrs by Bright-glo luciferase assay; type: cell-based; how it was run: as §2
# Huh-7 [9] = assay: Cytotoxicity against human Huh-7 cells assessed as reduction in cell viability at 10 to 25 uM after 48 hrs by XTT assay; type: toxicity, cell-based; details: huh-7, 48 h, dose 10-25 µM
# How it was run: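 Huh7 cells given compound for 48 h, then XTT reagent activated with menadione. Absorbance at 450 nm minus 630 nm read immediately and after 4 h; viability taken as the difference between the two readings.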
# microRNA 122 [10] = assay: Inhibition of miR-122 in human Huh-7 cells assessed as reduction in mature miR-122 levels at 25 uM after 48 hrs by RT-qPCR analysis; type: cell-based
# How it was run: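 Huh7 cells treated 48 h with 25 μM compound or 0.1% DMSO, then total RNA isolated. 15 ng reverse-transcribed with TaqMan miRNA RT primers for miR-122 or RNU19. TaqMan qPCR run over 40 cycles in triplicate. Relative level from 2^−ΔΔCt versus RNU19 and DMSO. Three independent experiments.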
# microRNA 122 [11] = assay: Inhibition of miR-122 in human Huh-7 cells assessed as reduction in primary miR-122 expression at 25 uM incubated for 48 hrs by RT-qPCR analysis; type: cell-based
# How it was run: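 Huh7 cells treated 48 h with 25 μM compound or 0.1% DMSO. 50 ng total RNA reverse-transcribed with iScript. TaqMan qPCR run for pri-miR-122 and GAPDH in triplicate. Relative level from 2^−ΔΔCt normalized to GAPDH and DMSO. Three independent experiments.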
# Huh-7 [12] = assay: Inhibition of pGL3-miR-122 (unknown origin) promotor activity transfected in Huh-7 cells harboring HNF4alpha mutant by measuring reversal of mir-122 activity at 25 uM after 48 hrs by Bright-glo luciferase assay; type: cell-based; how it was run: as §2
# microRNA 122 [13] = assay: Inhibition of miR-122 in human Huh-7 cells expressing renilla luciferase gene after 48 hrs by dual luciferase assay; type: cell-based; how it was run: as §1
# Huh-7 [14] = assay: Inhibition of pGL3-miR-122 (unknown origin) promotor activity transfected in Huh-7 cells harboring HNF1alpha mutant assessed as reduction in luciferase activity at 25 uM after 48 hrs by Bright-glo luciferase assay; type: cell-based; how it was run: as §2
structure (smiles),measurement,setting,value
COc1cc(C)c(C(C)C)cc1S(=O)(=O)n1cnc(-c2ccccc2)c1,Activity,microRNA 122 [1],35%
COc1cc(C)c(C(C)C)cc1S(=O)(=O)Nc1ccccc1,Activity,microRNA 122 [1],47%
COc1cc(C)c(C(C)C)cc1S(=O)(=O)N(C)c1cc(C)ccc1C,Activity,microRNA 122 [1],77%
same,Activity,[2],245%
same,residual activity,Renilla,100%
COc1cc(C)c(C(C)C)cc1S(=O)(=O)n1cccc1,Activity,microRNA 122 [1],29%
Cc1ccc([N+](=O)[O-])cc1S(=O)(=O)n1c(C)nc2ccccc21,inhibition,HEK293,50%
same,Kd,[3],0.832 µM
COc1cc(C)c(C(C)C)cc1S(=O)(=O)Nc1ncccc1C,Activity,microRNA 122 [1],135%
same,residual activity,Renilla,17%
COc1cc(C)c(C(C)C)cc1S(=O)(=O)N(C)c1cccc(C)n1,Activity,microRNA 122 [1],107%
same,Activity,[2],117%
same,residual activity,Renilla,100%
COc1cc(C)c(C(C)C)cc1S(=O)(=O)n1ccc(C)c1,Activity,microRNA 122 [1],57%
same,residual activity,Renilla,87%
COc1cc(C)c(C(C)C)cc1S(=O)(=O)N(C)c1ccc(C)cc1,Activity,microRNA 122 [1],82%
same,Activity,[2],218%
same,residual activity,Renilla,100%
COc1cc(C)c(C(C)C)cc1S(=O)(=O)N(C)c1cccc(C)c1C,Activity,microRNA 122 [1],80%
same,Activity,[2],225%
same,residual activity,Renilla,93%
COc1cc(C)c(C(C)C)cc1S(=O)(=O)Nc1ccccn1,Activity,microRNA 122 [1],88%
same,residual activity,Renilla,8%
COc1cc(C)c(C(C)C)cc1S(=O)(=O)Nc1cccc(C)n1,Activity,microRNA 122 [1],89%
same,residual activity,Renilla,2%
COc1cc2c(cc1S(=O)(=O)n1cnc(C)c1)CCCC2,Activity,microRNA 122 [1],33.3%
COc1cc(C)c(C(C)C)cc1S(=O)(=O)N(C)c1ccccc1C,Activity,Huh-7 [4],Active
same,inhibition,Huh-7 [5],Active
same,Activity,Hepatitis C virus,88%
same,inhibition,Huh-7 [6],Active
same,Activity,microRNA 122 [1],104%
same,inhibition,microRNA 122 [7],Active
same,inhibition,Huh-7 [8],Active
same,Activity,[2],90%
same,Activity,Huh-7 [9],Non-Toxic
same,inhibition,microRNA 122 [10],38%
same,inhibition,HEK293,50%
same,inhibition,microRNA 122 [11],59%
same,Kd,[3],0.439 µM
same,inhibition,Huh-7 [12],64%
same,residual activity,Renilla,100%
same,EC50,microRNA 122 [13],11 µM
same,inhibition,Huh-7 [14],Active
COc1cc(C)c(C(C)C)cc1S(=O)(=O)n1ccc(C)n1,Activity,microRNA 122 [1],44%
COc1cc(C)c(C(C)C)cc1S(=O)(=O)n1cnc(C)c1,Activity,microRNA 122 [1],100%
same,Activity,[2],127%
same,residual activity,Renilla,80%
COc1cc(C)ccc1S(=O)(=O)n1cnc(C)c1,Activity,microRNA 122 [1],24%
same,residual activity,Renilla,80%
COc1cc(C)c(C(C)C)cc1S(=O)(=O)n1ccc2ccccc21,Activity,microRNA 122 [1],55%
same,residual activity,Renilla,94%
COc1cc(C)c(C(C)C)cc1S(=O)(=O)n1cnc([N+](=O)[O-])c1,Activity,microRNA 122 [1],61.1%
same,residual activity,Renilla,67%
COc1cc(C)c(C(C)C)cc1S(=O)(=O)N(C)c1ncccc1C,Activity,microRNA 122 [1],64%
same,Activity,[2],87%
same,residual activity,Renilla,100%
CCc1nccn1S(=O)(=O)c1cc(C(C)C)c(C)cc1OC,Activity,microRNA 122 [1],40%
COc1cc(C)c(C(C)C)cc1S(=O)(=O)n1cc(C)cn1,Activity,microRNA 122 [1],32%
CCNS(=O)(=O)c1cc(C(C)C)c(C)cc1OC,Activity,microRNA 122 [1],42%
COc1cc(C)c(C(C)C)cc1S(=O)(=O)n1cnc(Cl)c1Cl,Activity,microRNA 122 [1],4%
COc1cc(C)c(C(C)C)cc1S(=O)(=O)N(C)C,Activity,microRNA 122 [1],42%
COc1cc(C)c(C(C)C)cc1S(=O)(=O)n1cnc2ccccc21,Activity,microRNA 122 [1],75%
same,residual activity,Renilla,45%
COc1cc(C)c(C(C)C)cc1S(=O)(=O)Nc1ccccc1C,Activity,microRNA 122 [1],32%
CCOc1cc(C)c(C(C)C)cc1S(=O)(=O)n1cnc(C)c1,Activity,microRNA 122 [1],74%
same,residual activity,Renilla,70%
C#CCOc1cc(C)c(C(C)C)cc1S(=O)(=O)n1cnc(C)c1,Activity,microRNA 122 [1],50%
same,residual activity,Renilla,97%
COc1cc(C)c(C(C)C)cc1S(=O)(=O)n1ccnc1,Activity,microRNA 122 [1],33%
COc1cc(C)c(C)cc1S(=O)(=O)n1cnc(C)c1,Activity,microRNA 122 [1],32%
COc1cc(C)c(C(C)C)cc1S(=O)(=O)N(C)c1cccc(C)c1,Activity,microRNA 122 [1],122%
same,Activity,[2],103%
same,residual activity,Renilla,78%
COc1cc(C)c(C(C)C)cc1S(=O)(=O)N(C)c1ccccn1,Activity,microRNA 122 [1],89%
same,Activity,[2],88%
same,residual activity,Renilla,100%
